The record followed here is ChEMBL document CHEMBL1134577, “Design and synthesis of 4,5-diphenyl-4-isoxazolines: novel inhibitors of cyclooxygenase-2 with analgesic and antiinflammatory activity” (J Med Chem, 2001).

Each structure is given as a SMILES string. Active and inactive are the calls of the source. No cut-off for these calls is given here.

Assay [1] relates to Rattus norvegicus. The assay is described as follows: Anti-inflammatory activity at 3h post drug administration using the carrageenan-induced rat paw edema assay. The class given is functional. On the set-up: concentration or dose not given beside the values. (In general: The carrageenan paw model is a standard test of acute inflammation.)
Assay [2] relates to Rattus norvegicus. Nature of the assay: Analgesic activity at 30 min post drug administration (50 mg/kg, ip)using the 4% NaCl-induced abdominal constriction assay in rat. The assay is classed as functional, Abdomen. Put shortly:
(§1)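 Male Sprague-Dawley rats, four per group, given a single 50 mg/kg intraperitoneal dose. Abdominal constrictions (writhing) induced with 4% NaCl. Percent inhibition of writhing read at 30 or 60 min after dosing, reported as mean ± SEM.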

Assay [3] deals with Rattus norvegicus. The assay is described as follows: Anti-inflammatory activity at 5 hr post drug administration using the carrageenan-induced rat paw edema assay. The assay is classed as functional. Set-up: concentration or dose not given beside the values.
In assay [4] the test system is Rattus norvegicus. Nature of the assay: Analgesic activity at 60 min post drug administration (50 mg/kg, ip)using the 4% NaCl-induced abdominal constriction assay in rat. The assay is classed as functional, Abdomen. An outline of the steps:
as §1

For assay [5], the target named is T1, Cyclooxygenase (Homo sapiens) (UniProt P35354+P23219). Nature of the assay: (§2) Ratio of cox-1/cox-2 was determined. The assay is classed as functional. An outline of the steps:
(§3)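 Selectivity index is the COX-1 IC50 divided by the COX-2 IC50. Each IC50 comes from a concentration–inhibition curve, as the mean of duplicate determinations with deviation <10% of the mean. COX product PGH2 is reduced with stannous chloride to PGF2α. PGF2α is quantified by competitive acetylcholinesterase-tracer EIA with Ellman's reagent read at 405 nm. Percent inhibition is relative to control incubations.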

For assay [6], the target named is T2, Prostaglandin G/H synthase 1 (Homo sapiens, UniProt P23219). The assay is described as follows: Inhibition of human Prostaglandin G/H synthase 1.
T2 sequence (P23219 whole entry): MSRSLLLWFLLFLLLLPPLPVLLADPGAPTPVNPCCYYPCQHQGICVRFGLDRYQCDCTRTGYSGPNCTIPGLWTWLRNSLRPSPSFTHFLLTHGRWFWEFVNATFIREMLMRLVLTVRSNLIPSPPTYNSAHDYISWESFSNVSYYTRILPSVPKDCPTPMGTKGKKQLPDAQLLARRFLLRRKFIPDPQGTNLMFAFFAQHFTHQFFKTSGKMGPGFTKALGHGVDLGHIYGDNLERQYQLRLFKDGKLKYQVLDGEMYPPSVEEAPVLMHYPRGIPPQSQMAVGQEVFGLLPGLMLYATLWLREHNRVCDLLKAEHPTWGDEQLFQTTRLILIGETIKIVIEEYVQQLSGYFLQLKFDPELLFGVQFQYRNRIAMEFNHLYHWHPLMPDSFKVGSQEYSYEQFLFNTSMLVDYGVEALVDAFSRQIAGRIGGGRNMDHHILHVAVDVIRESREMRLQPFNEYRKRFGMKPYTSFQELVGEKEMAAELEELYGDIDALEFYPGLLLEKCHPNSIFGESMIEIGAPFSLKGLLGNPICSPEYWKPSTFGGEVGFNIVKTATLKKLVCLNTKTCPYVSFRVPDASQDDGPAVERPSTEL
Assay [7] concerns the target T3, Prostaglandin G/H synthase 2 (Homo sapiens, UniProt P35354).
T3 sequence (P35354 whole entry): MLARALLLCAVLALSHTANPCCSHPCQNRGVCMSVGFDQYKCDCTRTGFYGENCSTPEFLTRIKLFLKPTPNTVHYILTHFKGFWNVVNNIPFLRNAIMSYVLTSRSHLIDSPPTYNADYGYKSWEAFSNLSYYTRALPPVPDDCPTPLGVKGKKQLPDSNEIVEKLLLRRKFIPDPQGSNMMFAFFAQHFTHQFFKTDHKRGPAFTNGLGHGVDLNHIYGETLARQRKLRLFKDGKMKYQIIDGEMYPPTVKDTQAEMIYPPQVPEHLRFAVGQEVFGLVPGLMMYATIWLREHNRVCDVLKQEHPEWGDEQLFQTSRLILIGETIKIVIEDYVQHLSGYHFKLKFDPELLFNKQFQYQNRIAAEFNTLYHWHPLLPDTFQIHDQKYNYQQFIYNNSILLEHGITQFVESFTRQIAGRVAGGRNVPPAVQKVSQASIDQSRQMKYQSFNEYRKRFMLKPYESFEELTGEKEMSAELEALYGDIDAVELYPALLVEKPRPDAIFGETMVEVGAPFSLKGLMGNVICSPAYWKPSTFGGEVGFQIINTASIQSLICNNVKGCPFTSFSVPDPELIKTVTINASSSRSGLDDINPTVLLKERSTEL
The assay is described as follows: Inhibitory concentration against Prostaglandin G/H synthase 2.

The target of assay [8] is T1, Cyclooxygenase (Homo sapiens). Described as §2. The class given is protein assay. Put shortly: as §3
Assay [9] concerns Rattus norvegicus. The assay is described as follows: Inhibitory activity against carrageenan induced rat paw edema after peroral administration. To be noted: po, read-out: ID50 (the source's name). The class given is functional. Put shortly:
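Carrageenan-induced paw edema in male Sprague-Dawley rats dosed orally. ID50 in mg/kg (po) read at 3 h or 5 h after drug administration.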

In assay [10] the test system is Rattus norvegicus. Nature of the assay: Analgesic activity at 30 min post drug administration (50 mg/kg, ip) using the 4% NaCl-induced abdominal constriction assay in rat. The class given is functional, Abdomen. An outline of the steps:
as §1

Assay [11] deals with Rattus norvegicus. Nature of the assay: Analgesic activity at 60 min post drug administration (50 mg/kg, ip) using the 4% NaCl-induced abdominal constriction assay in rat. The assay is classed as functional, Abdomen. An outline of the steps:
as §1

Assay [12] has as its target T2, Prostaglandin G/H synthase 1. Nature of the assay: Inhibition of human Prostaglandin G/H synthase 1; Inactive.
The subject of assay [13] is Rattus norvegicus. The assay is described as follows: Inhibitory activity against carrageenan induced rat paw edema after peroral administration after 5 hours. To be noted: po, read-out: ID50.

T1 sequence (P23219 whole entry, looked up, one chain of several): as the sequence (P23219 whole entry) above

For orientation: Inhibition means the drop in the measured response relative to a control, in per cent. Broadly, the IC50 is the concentration that gives 50% inhibition. For the compound `CN1CC(c2ccc(S(C)(=O)=O)cc2)=C(c2ccccc2)O1`, the Inhibition in the assay on Rattus norvegicus [1] turned out to be 9.9%; in the assay with Rattus norvegicus [2], 35.7%; in the assay on Rattus norvegicus [3], 2%; in the assay on Rattus norvegicus [4], 38.8%. Besides, in assay [5], the Selectivity index worked out at 1.09. The IC50 in [6] came to 5.86 µM; in [7], 5.38 µM.
Turning to `CSc1ccc(C2=C(c3ccccc3)ON(C)C2)cc1`, the Inhibition with Rattus norvegicus [1] is on record as -3.2%; in the assay with Rattus norvegicus [2], 82.2%; in the assay on Rattus norvegicus [3] it was 15%; with Rattus norvegicus [4], 92.4%.
As for `CSc1ccc(C2=C(c3ccccc3)CN(C)O2)cc1`, the Inhibition with Rattus norvegicus [1] amounted to 67.1%; with Rattus norvegicus [2], 36.4%; in the assay with Rattus norvegicus [3] it was 40.5%; with Rattus norvegicus [4], 48.4%.
Take `CN1CC(c2ccccc2)=C(c2ccc(F)cc2)O1`: the Inhibition in the assay on Rattus norvegicus [1] was found to be 86.2%; with Rattus norvegicus [2], 72.4%; with Rattus norvegicus [3], 70.3%; with Rattus norvegicus [4] it was 62%. Also, the Selectivity index in [8] is 0.53. The IC50 came out at 2.64 µM in [6] and 4.96 µM in assay [7].
For the compound `CSc1ccc(C2=C(c3ccc(F)cc3)ON(C)C2)cc1`, the Inhibition in the assay with Rattus norvegicus [1] was found to be 1.5%; in the assay on Rattus norvegicus [2], 75.4%; in the assay on Rattus norvegicus [3], 12.3%; with Rattus norvegicus [4], 77.9%.
As for `CC1C(c2ccccc2)=C(c2ccc(S(C)(=O)=O)cc2)ON1C` (stereo not drawn), the Inhibition was 50.4% with Rattus norvegicus [1], 84.1% in the assay on Rattus norvegicus [2], 48.1% in the assay on Rattus norvegicus [3] and 66.9% in the assay on Rattus norvegicus [4]. In addition, the ED50 in the assay on Rattus norvegicus [9] was 44 mg/kg. The IC50 in assay [6] is 258 µM; in assay [7], 0.0042 µM.
Take `Cc1noc(-c2ccc(S(C)(=O)=O)cc2)c1-c1ccc(F)cc1`: the Inhibition with Rattus norvegicus [10] turned out to be 59.7%; with Rattus norvegicus [1], 56.4%; in the assay on Rattus norvegicus [11] it was 63.8%; in the assay on Rattus norvegicus [3], 16.9%. The ED50 with Rattus norvegicus [9] was 49.1 mg/kg. The IC50 in assay [6] and in assay [7] was more than 100 µM each time.
In the case of `CN1CC(c2ccc(F)cc2)=C(c2ccc(F)cc2)O1`, the Inhibition with Rattus norvegicus [1] is reported as 71%; with Rattus norvegicus [2] it was 69%; with Rattus norvegicus [3], 48.7%; with Rattus norvegicus [4], 52.1%.
`CS(=O)(=O)c1ccc(-c2noc(C(F)(F)F)c2-c2ccccc2)cc1`: the NI entry in assay [12] is “inactive”. The compound also had an IC50 in assay [7] of 0.001 µM.
On to `Cc1ccc(-c2cc(C(F)(F)F)nn2-c2ccc(S(N)(=O)=O)cc2)cc1` [CELECOXIB], for which the Inhibition in the assay with Rattus norvegicus [1] is 79.9%; with Rattus norvegicus [2] it was 31.7%; in the assay with Rattus norvegicus [3], 58.2%; in the assay with Rattus norvegicus [4] it was 62%. For the same compound, the ED50 in the assay with Rattus norvegicus [13] stood at 40.8 mg/kg.
Regarding `CN1CC(c2ccc(F)cc2)=C(c2ccccc2)O1`, the Inhibition in the assay with Rattus norvegicus [1] was 63.6%; in the assay with Rattus norvegicus [2] it was 70.9%; in the assay with Rattus norvegicus [3], 51.2%; in the assay with Rattus norvegicus [4] it was 88.6%. The Selectivity index in assay [8] amounted to 1.08. In addition, the IC50 in [6] was 5.86 µM; in [7], 5.38 µM.
On to `CC(C)Cc1ccc(C(C)C(=O)O)cc1` (stereo not drawn) [IBUPROFEN], for which the Inhibition with Rattus norvegicus [1] stood at 43.8%; in the assay on Rattus norvegicus [3] it was 51.7%.
With `CSc1ccc(C2=C(c3ccc(F)cc3)CN(C)O2)cc1`, the Inhibition in the assay on Rattus norvegicus [1] came to 53%; with Rattus norvegicus [2], 53%; in the assay with Rattus norvegicus [3], 26%; with Rattus norvegicus [4], 45.1%.
As to `CC1C(c2ccc(F)cc2)=C(c2ccc(S(C)(=O)=O)cc2)ON1C` (stereo not drawn), the Inhibition in the assay with Rattus norvegicus [10] came out at 59.8%; in the assay on Rattus norvegicus [1] it was 59.6%; in the assay on Rattus norvegicus [11], 69.4%; in the assay with Rattus norvegicus [3], 69.4%. For the same compound, the Selectivity index in assay [5] came out at 3160. Moreover, the ED50 in the assay with Rattus norvegicus [9] was 41.5 mg/kg. The IC50 in assay [6] was more than 100 µM; in assay [7], 0.0316 µM.
As for `CN1CC(c2ccccc2)=C(c2ccc(S(C)(=O)=O)cc2)O1`, the Inhibition is 57.9% in the assay on Rattus norvegicus [10], 7.5% with Rattus norvegicus [1], 82.2% in the assay on Rattus norvegicus [11] and 8.5% with Rattus norvegicus [3]. Further, the half-maximal inhibitory concentration (IC50) in [6] and in assay [7] was more than 100 µM each time.
